Where “and” joins values, the source holds several entries; their conditions need not be identical. Identical values can stand only once. Like-named read-outs stand apart in the source and are kept apart here.
How the values were obtained:
MATE1 = conditions: read-out: Ki, MATE1 inhibition; in vitro; ref Novartis data on file; cited from earlier work
[1] = therapeutic dose 400 mg twice daily, cited from earlier work
[2] = Capmatinib/CMN288 pharmacokinetics, inhibition cohort; type: in vivo, human (healthy subjects); conditions: for AUCinf geometric mean ratio (90%CI) / AUClast geometric mean ratio (90%CI) / Cmax geometric mean ratio (90%CI): itraconazole + capmatinib 200 mg / capmatinib alone
Outline: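 Inhibition cohort of healthy subjects (n = 27): a single fasted oral 200 mg dose on day 1, then a 4-day washout. Itraconazole 200 mg was given daily on days 5–14, and 200 mg test compound was dosed 1 h after the sixth itraconazole dose (day 10). Plasma was sampled serially to 96 h after each dose and assayed by validated LC-MS/MS (LLOQ ≈1.0 ng/mL). Test/reference ratios are antilogged point estimates with 2-sided 90%CIs.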

OATP1B1 = conditions: cited from earlier work
[3] = healthy subjects, used for sample size; cited from earlier work
Safety assessment = type: in vivo, human (healthy subjects)
[4] = Capmatinib/CMN288 pharmacokinetics, induction cohort; type: in vivo, human (healthy subjects); conditions: for AUC(0-inf): AUCinf; for AUC(0-t): AUClast; for AUCinf geometric mean ratio (90%CI) / AUClast geometric mean ratio (90%CI) / Cmax geometric mean ratio (90%CI): rifampicin + capmatinib 400 mg / capmatinib alone
Outline: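 Healthy subjects (induction cohort, n = 26) received a single fasted oral 400 mg dose on day 1, then a 4-day washout. Rifampicin 600 mg was given daily on days 5–13, with 400 mg test compound coadministered with the sixth dose on day 10. Serial plasma was drawn to 72 h after each dose and frozen <–70°C. Parent and metabolite were measured by validated LC-MS/MS (LLOQ ≈1.0 ng/mL). Ratios are antilogged 90%CIs.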

[5] = type: in vivo, human (healthy subjects); conditions: for Maximum increase of serum creatinine concentration from baseline: at 24 hours
Outline: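 Blood was drawn from healthy subjects at 0, 2, 4, 8, 24, 48 and 72 h after the day-1 single fasted oral dose: 200 mg in the inhibition cohort, 400 mg in the induction cohort. Creatinine and cystatin C were measured in each sample. Change from baseline was summarized descriptively by time point.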

MATE2K = conditions: read-out: Ki, MATE2K inhibition; in vitro; ref Novartis data on file; cited from earlier work
OATP1B3 = conditions: cited from earlier work
[6] = itraconazole 200 mg daily; cited from earlier work
[7] = capmatinib + itraconazole compared to capmatinib alone
[8] = inhibition cohort, healthy subjects, single oral capmatinib 200 mg + itraconazole 200 mg/day, plasma
[9] = inhibition cohort, healthy subjects, single oral capmatinib 200 mg alone, plasma
[10] = induction cohort N=26 (capmatinib 400 mg, rifampicin 600 mg/day)
[11] = inhibition cohort N=27 (capmatinib 200 mg, itraconazole 200 mg/day)
[12] = capmatinib + rifampicin compared to capmatinib alone
[13] = human, plasma, po, adjusted geometric mean, induction cohort, healthy subjects, single oral capmatinib 400 mg + rifampicin 600 mg/day, plasma
[14] = human, plasma, po, geometric mean (geometric CV%), induction cohort, healthy subjects, single oral capmatinib 400 mg + rifampicin 600 mg/day, plasma
[15] = human, plasma, po, mean (CV%), induction cohort, healthy subjects, single oral capmatinib 400 mg + rifampicin 600 mg/day, plasma
[16] = induction cohort, healthy subjects, single oral capmatinib 400 mg + rifampicin 600 mg/day, plasma
[17] = induction cohort, healthy subjects, single oral capmatinib 400 mg alone, plasma
[18] = single dose 200 mg capmatinib, inhibition cohort
[19] = single dose 400 mg capmatinib, induction cohort

Which Ki (MATE1) does the source give for `CNC(=O)c1ccc(-c2cnc3ncc(Cc4ccc5ncccc5c4)n3n2)cc1F` [Capmatinib] here?
Its Ki is 280 nM.

What about the Cmax ([1]; read-out: Steady-state Cmax, total) of the same molecule?
Its Cmax is 11.6 µM.

And the “Steady-state Cmax, unbound” value ([1]; unbound)?
The value was 0.464 µM.

What about the “Increase of geometric mean AUCinf with itraconazole” value [2, 7] of the same molecule?
The value was 42%.

What about the “Increase of geometric mean AUClast with itraconazole” value [2, 7] of the same molecule?
Its value is 41%.

What about the AUC(0-t) ([2]; human, plasma, po, 200 mg) of the same molecule?
Its AUC(0-t) is 5430 ng·h/mL.

And the AUC(0-inf) ([2]; human, plasma, po, AUCinf, geometric mean (geometric CV%), inhibition cohort, healthy subjects, single oral capmatinib 200 mg + itraconazole 200 mg/day, plasma)?
The AUC(0-inf) was 7450 ng·h/mL.

And the Cmax ([2]; human, plasma, po, adjusted geometric mean, inhibition cohort, healthy subjects, single oral capmatinib 200 mg + itraconazole 200 mg/day, plasma)?
Its Cmax is 1300 ng/mL.

What about the Cmax ([2]; human, plasma, po, geometric mean (geometric CV%), inhibition cohort, healthy subjects, single oral capmatinib 200 mg + itraconazole 200 mg/day, plasma) of the same molecule?
Its Cmax is 1290 ng/mL.

What about the Cmax ([2]; human, plasma, po, mean (CV%), inhibition cohort, healthy subjects, single oral capmatinib 200 mg + itraconazole 200 mg/day, plasma) of the same molecule?
Its Cmax is 1410 ng/mL.

And the “AUCinf, adjusted geometric mean” value [2, 8]?
Its value is 7360 ng·h/mL.

And the “AUCinf, mean (CV%)” value [2, 8]?
The value was 7680 (24.3) ng · h/mL.

What about the “AUClast, adjusted geometric mean” value [2, 8] of the same molecule?
The value was 7340 ng·h/mL.

What about the “AUClast, mean (CV%)” value [2, 8] of the same molecule?
The value was 7660 (24.5) ng · h/mL.

What about the “CL/F, geometric mean (geometric CV%)” value [2, 8] of the same molecule?
Its value is 26.8 (26.4) L/h.

And the “CL/F, mean (CV%)” value [2, 8]?
Its value is 27.8 (28.1) L/h.

And the “t1/2, geometric mean (geometric CV%)” value [2, 8]?
Its value is 6.05 (31.3) h.

And the “t1/2, mean (CV%)” value [2, 8]?
The value was 6.34 (32.8) h.

What about the “tmax, median (range)” value [2, 8] of the same molecule?
Its value is 2.00 (0.495–4.01) h.

What about the “AUCinf, geometric mean (geometric CV%)” value [2, 9] of the same molecule?
Its value is 5280 (30.6) ng · h/mL.

And the “AUClast, adjusted geometric mean” value [2, 9]?
The value was 5220 ng·h/mL.

And the “AUClast, geometric mean (geometric CV%)” value [2, 9]?
Its value is 5220 (30.6) ng · h/mL.

What about the “CL/F, geometric mean (geometric CV%)” value [2, 9] of the same molecule?
The value was 37.9 (30.6) L/h.

What about the “CL/F, mean (CV%)” value [2, 9] of the same molecule?
Its value is 39.6 (33.4) L/h.

What about the “Cmax, adjusted geometric mean” value [2, 9] of the same molecule?
Its value is 1260 ng/mL.

And the “Cmax, geometric mean (geometric CV%)” value [2, 9]?
Its value is 1260 (46.9) ng/mL.

What about the “Cmax, mean (CV%)” value [2, 9] of the same molecule?
The value was 1380 (40.4) ng/mL.

What about the “Tmax, median” value [2, 9] of the same molecule?
The value was 1.00 h.

And the “tmax, median (range)” value [2, 9]?
Its value is 1.00 (0.505–4.00) h.

What about the “AUCinf geometric mean ratio (90%CI)” value [2] of the same molecule?
Its value is 1.42 (1.33–1.52).

What about the “AUClast geometric mean ratio (90%CI)” value [2] of the same molecule?
The value was 1.41 (1.29–1.53).

And the “Cmax geometric mean ratio (90%CI)” value [2]?
The value was 1.03 (0.866–1.22).

And the “AUCinf geometric mean ratio (90%CI)” value ([2]; listed as capmatinib)?
Its value is 1.42.

And the “AUClast geometric mean ratio (90%CI)” value ([2]; listed as capmatinib)?
Its value is 1.41.

What about the “Cmax geometric mean ratio (90%CI)” value ([2]; listed as capmatinib) of the same molecule?
The value was 1.03.

What about the “Tmax median difference (minimum to maximum differences)” value ([2]; itraconazole + capmatinib 200 mg vs capmatinib alone) of the same molecule?
Its value is 0.489 (–3.02 to 3.00) h.

And the “Substrate of OATP1B1” value (OATP1B1)?
The value was “not a substrate”.

And the “Intrasubject coefficient of variation (CV%) for AUC” value [3]?
Its value is 22.8%.

And the “Intrasubject coefficient of variation (CV%) for Cmax” value [3]?
Its value is 29.9%.

What about the Deaths (Safety assessment; either treatment cohort) of the same molecule?
The Deaths was “No deaths were reported”.

What about the “Serious AEs” value (Safety assessment; either treatment cohort) of the same molecule?
The value was “No serious AEs were reported”.

What about the “AEs suspected to be related to the study treatment (any grade)” value (Safety assessment; [10]) of the same molecule?
Its value is 10 subjects.

What about the “Discontinued study treatment due to AEs” value (Safety assessment; [10]) of the same molecule?
Its value is 1 subjects.

What about the “AEs suspected to be related to the study treatment (any grade)” value (Safety assessment; [11]) of the same molecule?
The value was 13 subjects.

What about the “Amylase increased, grade 3” value (Safety assessment; [11]) of the same molecule?
Its value is 1 subjects.

And the “Decrease of geometric mean AUCinf with rifampicin” value [4, 12]?
The value was 66.5% and 67%.

What about the “Decrease of geometric mean AUClast with rifampicin” value [4, 12] of the same molecule?
Its value is 67.8%.

And the “Decrease of geometric mean Cmax with rifampicin” value [4, 12]?
The value was 55.9% and 55%.

And the Tmax ([4]; human, plasma, po, 400 mg)?
The Tmax was 0.994 h.

And the AUC(0-inf) [4, 13]?
Its AUC(0-inf) is 3850 ng·h/mL.

What about the AUC(0-inf) [4, 14] of the same molecule?
The AUC(0-inf) was 3890 ng·h/mL.

And the AUC(0-inf) [4, 15]?
Its AUC(0-inf) is 4050 ng·h/mL.

What about the AUC(0-t) [4, 13] of the same molecule?
The AUC(0-t) was 3720 ng·h/mL.

What about the AUC(0-t) [4, 14] of the same molecule?
The AUC(0-t) was 3720 ng·h/mL.

What about the AUC(0-t) [4, 15] of the same molecule?
Its AUC(0-t) is 3860 ng·h/mL.

What about the Cmax [4, 13] of the same molecule?
The Cmax was 1350 ng/mL.

And the Cmax [4, 14]?
The Cmax was 1350 ng/mL.

And the half-life ([4]; human, plasma, po, t1/2, mean (CV%), induction cohort, healthy subjects, single oral capmatinib 400 mg + rifampicin 600 mg/day, plasma)?
The half-life was 11.1 h.

And the “CL/F, geometric mean (geometric CV%)” value [4, 16]?
The value was 103 (29.4) L/h.

And the “CL/F, mean (CV%)” value [4, 16]?
Its value is 107 (26.1) L/h.

And the “Cmax, mean (CV%)” value [4, 16]?
Its value is 1460 (43.4) ng/mL.

And the “t1/2, geometric mean (geometric CV%)” value [4, 16]?
Its value is 10.3 (40.8) h.

And the “tmax, median (range)” value [4, 16]?
Its value is 0.994 (0.478–2.00) h.

And the “CL/F, geometric mean (geometric CV%)” value [4, 17]?
The value was 35.4 (24.3) L/h.

What about the “CL/F, mean (CV%)” value [4, 17] of the same molecule?
Its value is 36.4 (23.7) L/h.

What about the “tmax, median (range)” value [4, 17] of the same molecule?
Its value is 0.994 (0.461–3.00) h.

And the “AUCinf geometric mean ratio (90%CI)” value [4]?
The value was 0.335 (0.300–0.374).

And the “AUClast geometric mean ratio (90%CI)” value [4]?
Its value is 0.322 (0.294–0.353).

What about the “Cmax geometric mean ratio (90%CI)” value [4] of the same molecule?
The value was 0.441 (0.387–0.502).

And the “AUCinf geometric mean ratio (90%CI)” value ([4]; listed as capmatinib)?
Its value is 0.335.

What about the “AUClast geometric mean ratio (90%CI)” value ([4]; listed as capmatinib) of the same molecule?
The value was 0.322.

And the “Cmax geometric mean ratio (90%CI)” value ([4]; listed as capmatinib)?
The value was 0.441.

And the “Change in serum creatinine” value ([5]; after a single dose of capmatinib, 3-day monitoring)?
The value was “transient increase”.

And the “Time at which serum creatinine returned to baseline” value [5, 18]?
The value was 48 h.

What about the “Maximum increase of serum creatinine concentration from baseline” value [5, 18] of the same molecule?
Its value is 21%.

What about the “Time at which serum creatinine returned to baseline” value [5, 19] of the same molecule?
Its value is 72 h.

What about the “Maximum increase of serum creatinine concentration from baseline” value [5, 19] of the same molecule?
The value was 27.3%.

And the “Change in serum cystatin C concentration” value ([5]; single dose capmatinib 200 or 400 mg, both cohorts, 3-day monitoring)?
The value was “no change”.

And the Ki (MATE2K)?
The Ki was 290 nM.

What about the “Substrate of OATP1B3” value (OATP1B3) of the same molecule?
The value was “not a substrate”.

For `Cc1nnc2n1-c1ccc(Cl)cc1C(c1ccccc1Cl)=NC2` [triazolam], which “Increase in exposure with itraconazole regimen” value [6] is on record?
The value was 27 fold.

Reference: article PMC10092221 (Journal of Clinical Pharmacology, 2022)
